Measurements from different studies.
Protocols differ between the studies behind these lines.

SMILES | assay | system | conditions | measurement | result
O=C(O)C1CCN(c2ncc(-c3ccc4c(c3)OCCCO4)s2)CC1 |  | male Swiss mouse, plasma | oral, 30 mg/kg, 1 h, single dose | concentration | 7580 ng/mL
O=C1NN=C(N=Cc2ccccc2O)C1=NNn1c(-c2ccccc2)nc2ccccc2c1=O |  |  |  | logP | 3.68
CC(C)(O)c1ccccc1-c1ccc2[nH]c(/C=C/c3ccc(C(F)(F)F)cc3)nc2c1 |  | male human, plasma | oral, 2 mg, single dose, fasted, healthy volunteers | MRT | 77.2 h
CCCN(CCC)CCc1cccc2c1CC(=O)N2 | metabolic stability | dog, hepatocytes | 1 µM | hepatocyte CLint | 16.3 µL/min/10⁶ cells
COc1cccc(/C=C/c2ccc(O)cc2)c1 | HPLC |  |  | chromatographic logP | > 3.14
CC(C)(Nc1nc(-c2ccccn2)nc2ccccc12)c1ccccn1 |  | female BALB/c mouse, plasma | oral, 50 mg/kg, 8 h | concentration | 5860 ng/mL
N#CN1C[C@H](n2nc(-c3ccc(Oc4ccc(Cl)cn4)cc3)c(C(N)=O)c2N)CCC12CC2 |  | human, plasma | oral, 600 mg, fed | MRT | 33 h
CC1=NN(CNc2ccccn2)C(=O)C1=NNn1c(-c2ccccc2)nc2ccccc2c1=O |  |  |  | logP | 3.87
Cn1cnc2c(F)c(Nc3ccc(Br)cc3Cl)c(C(=O)NOCCO)cc21 |  | nude mouse, liver | oral, 10 mg/kg, single dose, tumour-bearing | half-life | 2.7 h
O=S(=O)(c1ccc(-c2ccc3nccc(Nc4ccncn4)c3c2)cc1)N1CCOCC1 |  | female BALB/c mouse, plasma | intraperitoneal, 10 mg/kg, 24 h | concentration | 0 ng/mL
O=c1nc(N2CCN(CC3CCCCC3)CC2)sc2c([N+](=O)[O-])cc(C(F)(F)F)cc12 |  | CD-1 mouse, plasma | oral, 100 mg/kg, 15 min | concentration | 2280 ng/mL
CC(C)(C)c1ccc(O)c(CN(Cc2cc(C(C)(C)C)ccc2O)C2CCC(NC(N)=O)CC2)c1 (centres unmarked) |  | male C57BL/6 mouse, plasma | intraperitoneal, 10 mg/kg, single dose | half-life | 2.49 h
COc1cc(/C=C/c2ccccc2)cc(OC)c1 | HPLC |  |  | chromatographic logP | > 3.14
O=c1c(O)c(-c2ccc(O)c(O)c2)oc2cc(O)cc(O)c12 |  | human, plasma | oral, 500 mg, single dose, fasted, healthy volunteers | MRT(0-t) | 6.84 h
c1ccc(-c2nc(N3CCC(c4ccccn4)C3)c3ccccc3n2)nc1 (centres unmarked) |  | female BALB/c mouse, plasma | oral, 50 mg/kg, 1 h | concentration | 2940 ng/mL
Nc1ccc(-c2ccc3ncc(-c4noc(C(F)(F)F)n4)cc3c2)cc1 | metabolic stability | beagle dog, liver microsomes | 1 µM | scaled CLint | 115 mL/min/kg
CC[C@H](C)[C@@H]1NC(=O)[C@@](C)(NC(=O)[C@H](CCCNC(=N)N)NC(=O)[C@H](CC(C)C)NC(=O)[C@@H](NC(=O)[C@H](CCC(N)=O)NC(=O)[C@H](CC(C)C)NC(C)=O)[C@@H](C)O)CCCC=CCCC[C@@](C)(C(=O)N[C@@H](CC(C)C)C(=O)N[C@@H](Cc2ccc3ccccc3c2)C(N)=O)NC(=O)[C@H](CCCNC(=N)N)NC(=O)[C@H](CCC(N)=O)NC1=O |  | male BALB/c mouse, plasma | intramuscular, 5 mg/kg | half-life | 10.6 h
COc1ccc2nccc(N3CCc4c(cc(Cn5ccnc5)cc4-c4cn(C)nc4C(F)(F)F)C3=O)c2c1 |  | male CD-1 mouse, plasma | oral, 10 mg/kg | half-life | 1.2 h
CC(C)Oc1cccc(-c2cnc(N3CCC(C(N)=O)CC3)s2)c1 |  | male Swiss mouse, plasma | oral, 30 mg/kg, 2 h, single dose | concentration | 206 ng/mL
CS(=O)(=O)CCC#N |  | human, plasma | oral, 1000 mg, single dose, fasted | MRT | 32.5 h
CC(C)CN(C[C@@H](O)[C@H](Cc1ccccc1)NC(=O)O[C@H]1CO[C@H]2OCC[C@H]21)S(=O)(=O)c1ccc(N)cc1 |  | BALB/c mouse, plasma | intravenous, 25 mg/kg, 6 h | concentration | 119 ng/mL
c1cnc2ccc(Nc3nc(NC4CC4)c4nc[nH]c4n3)cc2c1 |  | human, plasma | oral, 200 mg/m², patients | MRT(0-t) | 5.7 h
Oc1cccc(CCc2ccccc2)c1 | HPLC |  |  | chromatographic logP | > 3.14
